This is an account of results in ChEMBL document CHEMBL3046481, “Design, synthesis, and bioactivity study of novel benzoylpyridazyl ureas” (2009).

One may read the mortality as the percentage killed.

What all share (type): functional
Test [1] deals with Culex pipiens pallens. The test can be described thus: Larvicidal activity against fourth-instar larval stage of Culex pipiens pallens (mosquito) assessed as mortality at 2 mg/l at 25 +/-1 degC measured after 8 days. As to conditions: 192 h. The essentials: (§1)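 Insects were laboratory-reared and the bioassay was repeated at 25 ± 1 °C as statistics required. Larvae were scored dead or alive, and mortality was corrected with Abbott's formula. Results are given as percentage mortality on a 0–100 scale, where 0 is no activity and 100 is total kill. Hexaflumuron was run under the same conditions as the reference.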

For test [2], the system named is Mythimna separata. Nature of the test: Larvicidal activity against fourth-instar larval stage of Mythimna separata (Oriental armyworm) in compound pretreated corn leaves assessed as mortality at 200 mg/l at 25 +/-1 degC measured after 4 days. The essentials: as §1
The test system of test [3] is Mythimna separata. The test can be described thus: Larvicidal activity against fourth-instar larval stage of Mythimna separata (Oriental armyworm) in compound pretreated corn leaves assessed as mortality at 25 mg/l at 25 +/-1 degC measured after 4 days. Put shortly:
as §1

The subject of test [4] is Culex pipiens pallens. The test can be described thus: Larvicidal activity against fourth-instar larval stage of Culex pipiens pallens (mosquito) assessed as mortality at 1 mg/l at 25 +/-1 degC measured after 8 days. As to conditions: 192 h. The essentials:
as §1

The test system of test [5] is Mythimna separata. The test can be described thus: Larvicidal activity against fourth-instar larval stage of Mythimna separata (Oriental armyworm) in compound pretreated corn leaves assessed as mortality at 10 mg/l at 25 +/-1 degC measured after 4 days. The essentials:
as §1

The test system of test [6] is Mythimna separata. Nature of the test: Larvicidal activity against fourth-instar larval stage of Mythimna separata (Oriental armyworm) in compound pretreated corn leaves assessed as mortality at 100 mg/l at 25 +/-1 degC measured after 4 days. Put shortly:
as §1

Test [7] has as its system Mythimna separata. Nature of the test: Larvicidal activity against fourth-instar larval stage of Mythimna separata (Oriental armyworm) in compound pretreated corn leaves assessed as mortality at 50 mg/l at 25 +/-1 degC measured after 4 days. Put shortly: as §1
The subject of test [8] is Culex pipiens pallens. Nature of the test: Larvicidal activity against fourth-instar larval stage of Culex pipiens pallens (mosquito) assessed as mortality at 0.25 mg/l at 25 +/-1 degC measured after 8 days. The conditions noted are these: 192 h. The essentials: as §1

For `Cc1ccc(NC(=O)NC(=O)c2c(F)cccc2F)nn1`, in the test with Culex pipiens pallens [1], the mortality at 2 µg/mL turned out to be 20%. In addition, the mortality at 200 µg/mL in the test with Mythimna separata [2] turned out to be 10%.

Consider `O=C(NC(=O)c1c(F)cccc1F)Nc1ccc(Sc2ccccc2)nn1`, for which, in the test with Mythimna separata [2], the mortality at 200 µg/mL is 20%.

Regarding `O=C(NC(=O)c1c(F)cccc1F)Nc1ccc(OCC(F)(F)F)nn1`, the mortality at 25 µg/mL with Mythimna separata [3] amounted to 100%. The mortality at 1 µg/mL with Culex pipiens pallens [4] came to 30%. In the test on Mythimna separata [5], the mortality at 10 µg/mL came to 80%.

For `CCCCSc1ccc(NC(=O)NC(=O)c2c(F)cccc2F)nn1`, the mortality at 100 µg/mL in the test with Mythimna separata [6] came to 100%. Also, the mortality at 50 µg/mL in the test on Mythimna separata [7] was 90%. For the same molecule, the mortality at 200 µg/mL with Mythimna separata [2] was 100%.

For `CC(C)Oc1ccc(NC(=O)NC(=O)c2c(F)cccc2F)nn1`, the mortality at 100 µg/mL in the test on Mythimna separata [6] was 100%. The mortality at 2 µg/mL in the test with Culex pipiens pallens [1] worked out at 10%. The mortality at 50 µg/mL in the test with Mythimna separata [7] stood at 70%. Moreover, in the test with Mythimna separata [2], the mortality at 200 µg/mL was determined as 100%.

On to `CCOc1ccc(NC(=O)NC(=O)c2c(F)cccc2F)nn1`, for which the mortality at 100 µg/mL in the test on Mythimna separata [6] was determined as 100%. The mortality at 2 µg/mL with Culex pipiens pallens [1] turned out to be 20%. In addition, the mortality at 50 µg/mL with Mythimna separata [7] was 80%. Moreover, the mortality at 200 µg/mL in the test on Mythimna separata [2] amounted to 100%.

Regarding `O=C(NC(=O)c1c(F)cccc1F)Nc1ccc(Oc2ccccc2Cl)nn1`, in the test on Culex pipiens pallens [1], the mortality at 2 µg/mL was determined as 40%. The mortality at 200 µg/mL in the test with Mythimna separata [2] was 20%.

Consider `O=C(NC(=O)c1c(F)cccc1F)Nc1ccc(OCc2ccc(Cl)cc2)nn1`, for which, in the test on Culex pipiens pallens [1], the mortality at 2 µg/mL is 10%. Further, in the test with Mythimna separata [2], the mortality at 200 µg/mL was determined as 10%.

For the molecule `O=C(NC(=O)c1c(F)cccc1F)Nc1ccc(Oc2ccc(Cl)cc2Cl)nn1`, the mortality at 2 µg/mL in the test with Culex pipiens pallens [1] turned out to be 60%. Besides, the mortality at 200 µg/mL with Mythimna separata [2] was 20%.

For `O=C(NC(=O)c1c(F)cccc1F)Nc1ccc(Oc2c(Cl)cc(Cl)cc2Cl)nn1`, the mortality at 100 µg/mL in the test on Mythimna separata [6] amounted to 10%. The mortality at 2 µg/mL in the test on Culex pipiens pallens [1] was determined as 20%.

On to `O=C(NC(=O)c1c(F)cccc1F)Nc1ccc(Oc2ccc(Br)cc2)nn1`, for which the mortality at 2 µg/mL in the test with Culex pipiens pallens [1] was 100%. For the same molecule, the mortality at 1 µg/mL in the test with Culex pipiens pallens [4] is 90%. Besides, the mortality at 200 µg/mL in the test with Mythimna separata [2] came out at 30%.

Turning to `COc1ccc(Oc2ccc(NC(=O)NC(=O)c3c(F)cccc3F)nn2)cc1`, the mortality at 2 µg/mL in the test with Culex pipiens pallens [1] came out at 10%. Besides, in the test with Mythimna separata [2], the mortality at 200 µg/mL amounted to 10%.

Take `Cc1ccc(Oc2ccc(NC(=O)NC(=O)c3c(F)cccc3F)nn2)cc1`: the mortality at 2 µg/mL in the test on Culex pipiens pallens [1] turned out to be 0%. The mortality at 200 µg/mL in the test on Mythimna separata [2] was determined as 0%.

As to `O=C(NC(=O)c1c(F)cccc1F)Nc1ccc(Oc2ccc(Cl)cc2)nn1`, the mortality at 2 µg/mL with Culex pipiens pallens [1] is 20%. Besides, the mortality at 200 µg/mL in the test with Mythimna separata [2] was 10%.

`O=C(NC(=O)c1c(F)cccc1F)Nc1cc(Cl)c(OC(F)(F)C(F)F)c(Cl)c1` [HEXAFLUMURON]: the mortality at 0.25 µg/mL with Culex pipiens pallens [8] stood at 100%. Further, the mortality at 10 µg/mL in the test with Mythimna separata [5] came to 80%.
